Results published in ChEMBL document CHEMBL1135421, “2-(Anilinomethyl)imidazolines as alpha1 adrenergic receptor agonists: the discovery of alpha1a subtype selective 2'-alkylsulfonyl-substituted analogues” (J Med Chem, 2002).

What was measured:
[1] = molecular target: T1, Alpha-1D adrenergic receptor (Homo sapiens, UniProt P25100); test: Affinity to human Alpha-1D adrenergic receptor determined by radioligand binding techniques from rat-1 fibroblasts membranes
T1 sequence (P25100 whole entry): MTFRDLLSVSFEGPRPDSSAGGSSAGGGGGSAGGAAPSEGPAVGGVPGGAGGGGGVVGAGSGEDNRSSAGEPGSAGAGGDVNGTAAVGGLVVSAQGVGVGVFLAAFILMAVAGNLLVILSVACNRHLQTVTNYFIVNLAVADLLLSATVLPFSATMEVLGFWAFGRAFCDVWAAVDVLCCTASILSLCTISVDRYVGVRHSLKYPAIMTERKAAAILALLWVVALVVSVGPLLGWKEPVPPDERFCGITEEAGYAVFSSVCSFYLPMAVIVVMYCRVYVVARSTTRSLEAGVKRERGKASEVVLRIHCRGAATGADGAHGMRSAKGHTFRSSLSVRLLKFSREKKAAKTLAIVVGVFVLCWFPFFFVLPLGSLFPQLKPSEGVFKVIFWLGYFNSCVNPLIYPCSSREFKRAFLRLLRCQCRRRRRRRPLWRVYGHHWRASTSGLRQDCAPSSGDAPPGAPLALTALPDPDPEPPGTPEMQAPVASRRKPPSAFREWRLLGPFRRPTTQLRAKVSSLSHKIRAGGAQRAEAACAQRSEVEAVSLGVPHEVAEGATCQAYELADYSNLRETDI

[2] = molecular target: T2, Alpha-1A adrenergic receptor (Homo sapiens, UniProt P35348); test: Affinity to Alpha-1 adrenergic receptor determined by radioligand binding techniques from rat-1 fibroblasts membranes
T2 sequence (P35348 whole entry): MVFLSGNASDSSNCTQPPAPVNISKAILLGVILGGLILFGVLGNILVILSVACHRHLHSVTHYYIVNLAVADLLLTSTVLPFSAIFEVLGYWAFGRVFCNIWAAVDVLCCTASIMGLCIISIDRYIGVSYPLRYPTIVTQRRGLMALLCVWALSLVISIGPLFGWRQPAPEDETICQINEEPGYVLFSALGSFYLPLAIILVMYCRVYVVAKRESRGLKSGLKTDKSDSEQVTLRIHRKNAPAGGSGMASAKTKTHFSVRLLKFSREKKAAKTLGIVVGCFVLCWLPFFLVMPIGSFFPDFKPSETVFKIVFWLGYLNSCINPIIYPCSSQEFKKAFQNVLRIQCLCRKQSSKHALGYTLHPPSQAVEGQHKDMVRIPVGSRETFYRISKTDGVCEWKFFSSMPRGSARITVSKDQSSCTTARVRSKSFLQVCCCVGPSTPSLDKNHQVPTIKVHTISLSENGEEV

[3] = molecular target: T3, Alpha-2B adrenergic receptor (Homo sapiens, UniProt P18089); test: Affinity to human Alpha-2B adrenergic receptor determined by radioligand binding techniques from chinese hamster ovary (CHO) cells; type: cell-based
T3 sequence (P18089 whole entry): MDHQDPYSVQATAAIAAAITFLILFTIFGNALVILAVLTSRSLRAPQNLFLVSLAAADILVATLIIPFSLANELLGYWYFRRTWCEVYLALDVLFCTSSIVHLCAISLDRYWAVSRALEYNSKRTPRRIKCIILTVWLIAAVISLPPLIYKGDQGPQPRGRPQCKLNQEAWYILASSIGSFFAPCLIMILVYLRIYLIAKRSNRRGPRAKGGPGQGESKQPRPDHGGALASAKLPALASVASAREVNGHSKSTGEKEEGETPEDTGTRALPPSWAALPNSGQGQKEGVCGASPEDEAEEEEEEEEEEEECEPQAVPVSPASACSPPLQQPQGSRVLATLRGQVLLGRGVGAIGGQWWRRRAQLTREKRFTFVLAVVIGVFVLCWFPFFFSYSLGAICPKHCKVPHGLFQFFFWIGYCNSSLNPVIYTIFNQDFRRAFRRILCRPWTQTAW

[4] = molecular target: T4, Alpha-1B adrenergic receptor (Homo sapiens, UniProt P35368); test: Affinity to human Alpha-1B adrenergic receptor determined by radioligand binding techniques from rat-1 fibroblasts membranes
T4 sequence (P35368 whole entry): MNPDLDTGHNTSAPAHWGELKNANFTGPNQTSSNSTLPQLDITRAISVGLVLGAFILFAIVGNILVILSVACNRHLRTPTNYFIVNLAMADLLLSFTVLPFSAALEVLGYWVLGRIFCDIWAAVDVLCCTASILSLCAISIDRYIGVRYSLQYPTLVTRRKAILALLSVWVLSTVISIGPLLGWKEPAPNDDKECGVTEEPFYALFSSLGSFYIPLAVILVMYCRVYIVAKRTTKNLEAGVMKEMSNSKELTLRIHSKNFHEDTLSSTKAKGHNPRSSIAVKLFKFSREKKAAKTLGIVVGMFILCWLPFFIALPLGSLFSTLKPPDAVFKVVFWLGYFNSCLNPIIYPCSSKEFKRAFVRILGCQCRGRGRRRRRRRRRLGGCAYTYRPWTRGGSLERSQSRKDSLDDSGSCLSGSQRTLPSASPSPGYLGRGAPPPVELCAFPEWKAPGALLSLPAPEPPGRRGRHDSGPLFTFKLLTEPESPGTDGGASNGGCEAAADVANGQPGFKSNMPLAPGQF

[5] = molecular target: T5, Alpha-2C adrenergic receptor (Homo sapiens) (UniProt P18825); test: Efficacy as percentage of the maximal effect observed for nonselective agonist UK-14304 in CHO cells expressing human Alpha-2C adrenergic receptor; type: functional, cell-based
T5 sequence (whole entry): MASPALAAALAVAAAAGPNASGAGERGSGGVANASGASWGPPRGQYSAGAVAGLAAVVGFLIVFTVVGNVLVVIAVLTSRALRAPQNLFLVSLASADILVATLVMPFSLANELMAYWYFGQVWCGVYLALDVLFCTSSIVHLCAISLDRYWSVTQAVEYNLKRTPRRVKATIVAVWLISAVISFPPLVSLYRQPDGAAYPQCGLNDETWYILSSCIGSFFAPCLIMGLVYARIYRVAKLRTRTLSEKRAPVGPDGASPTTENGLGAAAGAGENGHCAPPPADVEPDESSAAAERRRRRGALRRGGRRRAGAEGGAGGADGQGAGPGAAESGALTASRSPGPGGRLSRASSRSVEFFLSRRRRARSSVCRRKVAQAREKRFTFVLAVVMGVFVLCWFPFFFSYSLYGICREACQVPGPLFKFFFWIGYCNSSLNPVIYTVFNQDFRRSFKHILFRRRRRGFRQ

[6] = molecular target: T6, Alpha-2C adrenergic receptor (Homo sapiens, UniProt P18825); test: Affinity to human Alpha-2C adrenergic receptor determined by radioligand binding techniques from chinese hamster ovary (CHO) cells; type: cell-based
T6 sequence (P18825 whole entry): T5 sequence (whole entry)

[7] = molecular target: T1, Alpha-1D adrenergic receptor; test: Agonist potency at Alpha-1D adrenergic receptor assayed in rat-1 fibroblasts expressing human Alpha-1D adrenergic receptor; type: functional
Method in brief: (§1)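 Rat-1 fibroblasts expressing human α1a/α1b/α1d, grown in DMEM with 10% heat-inactivated FBS and 0.6 mg/mL G418, plated 6000 cells/well and cultured 48 h at 37 °C. Loaded 2 h at 37 °C with Calcium Green (4 μM), 0.2% pluronic acid and 2.5 mM probenecid in HEPES buffer pH 7.4. FLIPR read at room temperature: 10 s baseline, then 50 s after compound. 11-point curves as % of 40 μM phenylephrine response, top concentration typically 5 μM.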

[8] = molecular target: T2, Alpha-1A adrenergic receptor; test: Agonist potency at Alpha-1 adrenergic receptor assayed in rat-1 fibroblasts expressing human Alpha-1 adrenergic receptor; type: functional; method in brief: as §1

| Compound | Ki [1] [nM] | Ki [2] [nM] | Ki [3] [nM] | Ki [4] [nM] | Max [5] [%] | Ki [6] [nM] | EC50 [7] [nM] | EC50 [8] [nM] |
| --- | --- | --- | --- | --- | --- | --- | --- | --- |
| CCCS(=O)(=O)c1ccccc1NCC1=NCCN1 | 1380 | 2190 | > 6310 | 832 | 56 | 2630 |  |  |
| CSc1c(F)cccc1NCC1=NCCN1 | 302 | 148 | 3980 | 240 | 104 | 219 | 33.9 | 7.76 |
| COc1ccc(SC)c(NCC2=NCCN2)c1 | 107 | 174 | > 6310 | 692 | 74 | 603 | 5.01 | 1.58 |
| CSc1cc(F)ccc1NCC1=NCCN1 | 5.01 | 20.9 | 851 | 15.1 | 82 | 219 | 9.12 | 7.76 |
| CSc1ccc(C)cc1NCC1=NCCN1 | 17.4 | 20.9 | 977 | 123 | 81 | 200 | 0.912 | 0.11 |
| CSc1ccccc1NCC1=NCCN1 | 11.2 | 43.7 | 776 | 66.1 | 82 | 145 |  |  |
| CCS(=O)(=O)c1ccccc1NCC1=NCCN1 | 2240 | 1200 | > 6310 | 912 | 64 | 2510 | > 100000 | 240 |
| CS(=O)(=O)c1c(F)cccc1NCC1=NCCN1 | 3470 | 550 | > 6310 | 2290 | 93 | 257 | > 100000 | 24 |
| CS(=O)(=O)c1ccc(F)cc1NCC1=NCCN1 | 2630 | 813 | > 6310 | 1320 | 91 | > 5010 | > 100000 | 16.6 |
| CC(C)S(=O)(=O)c1ccccc1NCC1=NCCN1 | 2820 | 2690 | > 6310 | 1000 | 50 | > 5010 | > 5010 | 1950 |
| CSc1ccc(C(F)(F)F)cc1NCC1=NCCN1 | 479 | 589 | 1660 | 2040 | 45 | 603 | 43.7 | 10.5 |
| CCSc1ccccc1NCC1=NCCN1 | 57.5 | 43.7 | 1620 | 75.9 | 101 | 269 | 51.3 | 3.39 |
| Cc1ccc(S(C)(=O)=O)c(NCC2=NCCN2)c1 | 4790 | 776 | > 6310 | 3470 | 76 | > 5010 | > 2000 | 1.95 |
| CS(=O)(=O)c1cc(F)ccc1NCC1=NCCN1 | 1620 | 661 | > 6310 | 513 | 32 | > 5010 |  |  |
| CC(C)Sc1ccccc1NCC1=NCCN1 | 224 | 57.5 | 2340 | 170 | 91 | 166 | > 5010 | 5.01 |
| CS(=O)(=O)c1ccc(C(F)(F)F)cc1NCC1=NCCN1 | > 15800 | > 12600 | > 6310 | > 10000 | 25 | > 5010 | > 100000 | 1100 |
| CSc1ccc(Cl)cc1NCC1=NCCN1 | 4.68 | 18.6 | 676 | 69.2 | 92 | 170 | 2.69 | 0.437 |
| CS(=O)(=O)c1cccc(F)c1NCC1=NCCN1 | 912 | 417 | > 6310 | 380 | 93 | 692 | > 100000 | 41.7 |
| CS(=O)(=O)c1ccccc1NCC1=NCCN1 | 3800 | 589 | > 6310 | 1290 | 68 | > 5010 |  |  |
| CS(=O)(=O)c1ccc(Cl)cc1NCC1=NCCN1 | 2400 | 537 | > 6310 | 2950 | 81 | 4790 | > 100000 | 2.82 |
| C[S+]([O-])c1ccccc1NCC1=NCCN1 (centres undefined) | 1200 | 1290 | > 6310 | 794 | 74 | > 5010 |  |  |
| CS(=O)(=O)c1cc(Cl)ccc1NCC1=NCCN1 | 871 | 457 | > 6310 | 646 | 54 | 3980 | > 100000 | 513 |
| CSc1ccc(F)cc1NCC1=NCCN1 | 6.17 | 33.1 | 331 | 40.7 | 97 | 115 | 21.9 | 2.29 |
